Source: ChEMBL document CHEMBL1212840, “Lysine N(epsilon)-trimethylation, a tool for improving the selectivity of antimicrobial peptides” (J Med Chem, 2010)
Square brackets hold non-standard residues; d marks the D form. Peptide text beside a SMILES is read from it. Lys(Me3) = C[N+](C)(C)CCCC[C@H](N)C(=O)O

Tests used:
Staphylococcus aureus = assay: Antimicrobial activity against Staphylococcus aureus CECT 240 by turbidimetry; assay type: functional
[1] = Selectivity index, ratio of HC50 for sheep erythrocyte to MIC50 for Staphylococcus aureus CECT 240; assay type: functional
[2] = Selectivity index, ratio of HC50 for sheep erythrocyte to MIC50 for Acinetobacter baumannii ATCC 19606 ATCC 19606; assay type: functional
Acinetobacter baumannii = assay: Antimicrobial activity against Acinetobacter baumannii ATCC 19606 ATCC 19606 by turbidimetry; assay type: functional
[3] = Selectivity index, ratio of IC50 for sheep erythrocyte to LC50 for Leishmania pifanoi MHOM/VE/60/LTrod amastigotes
Summary of the method: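 SI = HC50/LC50. HC50 comes from sheep erythrocytes (2 × 10^7 cells/mL in Hank's, 4 h, 37 °C, hemoglobin at 550 nm, 0.1% Triton X-100 as full lysis). For LC50, L. pifanoi axenic amastigotes at 2 × 10^7/mL in Hank's + 20 mM glucose get peptide for 4 h at 32 °C. An aliquot is then regrown in complete medium for 96 h at 32 °C.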

Leishmania pifanoi [4] = assay: Antileishmanial activity against Leishmania pifonoi MHOM/VE/60/LTrod promastigotes after 72 hrs by MTT assay; assay type: functional, organism-based
Leishmania pifanoi [5] = assay: Antileishmanial activity against Leishmania pifonoi MHOM/VE/60/LTrod amastigotes after 4 hrs by MTT assay
Leishmania donovani [6] = assay: Antileishmanial activity against Leishmania donovani MHOM/SD/001S-2D promastigotes after 4 hrs by MTT assay
Leishmania donovani [7] = assay: Antileishmanial activity against Leishmania donovani MHOM/SD/001S-2D promastigotes after 72 hrs by MTT assay; assay type: functional, organism-based
Summary of the method: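 L. donovani promastigotes (strain MHOM/SD/00/1S-2D) are harvested at late exponential phase and washed in Hank's + 20 mM D-glucose, pH 7.2. They are treated with peptide at 2 × 10^7 parasites/mL for 4 h at 26 °C. A 20 μL aliquot then goes into complete medium for 72 h at 26 °C to let survivors proliferate. LC50 is 50% inhibition of proliferation. Triplicates, repeated at least twice.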

[8] = Selectivity index, ratio of IC50 for sheep erythrocyte to LC50 for Leishmania donovani MHOM/SD/001S-2D promastigotes
Summary of the method: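 SI = HC50/LC50. For HC50, washed sheep erythrocytes at 2 × 10^7 cells/mL in Hank's are exposed to peptide for 4 h at 37 °C. Hemoglobin in the supernatant is read at 550 nm; 0.1% Triton X-100 gives full lysis, and HC50 is 50% release.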

[9] = Toxicity in sheep erythrocyte assessed as hemolysis; assay type: cell-based, Ovis aries; details: sheep erythrocytes
Summary of the method: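 Washed sheep erythrocytes at 2 107 cells/mL in Hank's medium were exposed to peptide for 4 h at 37 °C, then spun (5 min, 4 °C). Hemoglobin in the supernatant was read at 550 nm. HC50 is the peptide concentration releasing 50% of the hemoglobin freed by 0.1% Triton X-100.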

CC[C@H](C)[C@H](NC(=O)[C@H](CCCCN)NC(=O)[C@H](CCCC[N+](C)(C)C)NC(=O)[C@H](Cc1ccccc1)NC(=O)[C@H](CC(C)C)NC(=O)[C@H](CCCCN)NC(=O)[C@H](Cc1c[nH]c2ccccc12)NC(=O)[C@@H](N)CCCCN)C(=O)NCC(=O)N[C@@H](C)C(=O)N[C@H](C(=O)N[C@@H](CC(C)C)C(=O)N[C@@H](CCCCN)C(=O)N[C@H](C(=O)N[C@@H](CC(C)C)C(N)=O)C(C)C)C(C)C.[Cl-] (H-KWKLF[Lys(Me3)]KIGAVLKVL-NH2)
MIC50 (Staphylococcus aureus): 4.6 µM
Selectivity Index [1]: 34.3
Selectivity Index [2]: 112.2
MIC50 (Acinetobacter baumannii): 1.4 µM
Selectivity Index [3]: 9.6
LC50 (Leishmania pifanoi [4]): 16.3 µM
IC50 (Leishmania pifanoi [5]): 13.4 µM
IC50 (Leishmania donovani [6]): 3.7 µM
LC50 (Leishmania donovani [7]): 1.7 µM
Selectivity Index [8]: 92.7
HC50 [9]: 158 µM

CC[C@H](C)[C@H](NC(=O)[C@H](CCCC[N+](C)(C)C)NC(=O)[C@H](CCCCN)NC(=O)[C@H](Cc1ccccc1)NC(=O)[C@H](CC(C)C)NC(=O)[C@H](CCCCN)NC(=O)[C@H](Cc1c[nH]c2ccccc12)NC(=O)[C@@H](N)CCCCN)C(=O)NCC(=O)N[C@@H](C)C(=O)N[C@H](C(=O)N[C@@H](CC(C)C)C(=O)N[C@@H](CCCCN)C(=O)N[C@H](C(=O)N[C@@H](CC(C)C)C(N)=O)C(C)C)C(C)C.[Cl-] (H-KWKLFK[Lys(Me3)]IGAVLKVL-NH2)
MIC50 (Staphylococcus aureus): 7.2 µM
Selectivity Index [1]: 22.8
Selectivity Index [2]: 86.3
MIC50 (Acinetobacter baumannii): 1.9 µM
Selectivity Index [3]: 13.5
LC50 (Leishmania pifanoi [4]): 12.1 µM
IC50 (Leishmania pifanoi [5]): 11.4 µM
IC50 (Leishmania donovani [6]): 3.7 µM
LC50 (Leishmania donovani [7]): 2.3 µM
Selectivity Index [8]: 71.3
HC50 [9]: 164 µM

CC[C@H](C)[C@H](NC(=O)[C@H](CCCCN)NC(=O)[C@H](CCCCN)NC(=O)[C@H](Cc1ccccc1)NC(=O)[C@H](CC(C)C)NC(=O)[C@H](CCCCN)NC(=O)[C@H](Cc1c[nH]c2ccccc12)NC(=O)[C@@H](N)CCCCN)C(=O)NCC(=O)N[C@@H](C)C(=O)N[C@H](C(=O)N[C@@H](CC(C)C)C(=O)N[C@@H](CCCC[N+](C)(C)C)C(=O)N[C@H](C(=O)N[C@@H](CC(C)C)C(N)=O)C(C)C)C(C)C.[Cl-] (H-KWKLFKKIGAVL[Lys(Me3)]VL-NH2)
MIC50 (Staphylococcus aureus): 4.4 µM
Selectivity Index [1]: 35.8
Selectivity Index [2]: 74.9
MIC50 (Acinetobacter baumannii): 2.1 µM
Selectivity Index [3]: 13.5
LC50 (Leishmania pifanoi [4]): 11.6 µM
IC50 (Leishmania pifanoi [5]): 10.1 µM
IC50 (Leishmania donovani [6]): 3.5 µM
LC50 (Leishmania donovani [7]): 2.5 µM
Selectivity Index [8]: 63
HC50 [9]: 157 µM

CC[C@H](C)[C@H](NC(=O)[C@H](CCCCN)NC(=O)[C@H](CCCCN)NC(=O)[C@H](Cc1ccccc1)NC(=O)[C@H](CC(C)C)NC(=O)[C@H](CCCC[N+](C)(C)C)NC(=O)[C@H](Cc1c[nH]c2ccccc12)NC(=O)[C@@H](N)CCCCN)C(=O)NCC(=O)N[C@@H](C)C(=O)N[C@H](C(=O)N[C@@H](CC(C)C)C(=O)N[C@@H](CCCCN)C(=O)N[C@H](C(=O)N[C@@H](CC(C)C)C(N)=O)C(C)C)C(C)C.[Cl-] (H-KW[Lys(Me3)]LFKKIGAVLKVL-NH2)
MIC50 (Staphylococcus aureus): 2.4 µM
Selectivity Index [1]: 35.7
Selectivity Index [2]: 50.3
MIC50 (Acinetobacter baumannii): 1.7 µM
Selectivity Index [3]: 10.4
LC50 (Leishmania pifanoi [4]): 8.2 µM
IC50 (Leishmania pifanoi [5]): 9.4 µM
IC50 (Leishmania donovani [6]): 3.3 µM
LC50 (Leishmania donovani [7]): 3.1 µM
Selectivity Index [8]: 27.6
HC50 [9]: 85.6 µM

CC[C@H](C)[C@H](NC(=O)[C@H](CCCCN)NC(=O)[C@H](CCCCN)NC(=O)[C@H](Cc1ccccc1)NC(=O)[C@H](CC(C)C)NC(=O)[C@H](CCCCN)NC(=O)[C@H](Cc1c[nH]c2ccccc12)NC(=O)[C@@H](N)CCCC[N+](C)(C)C)C(=O)NCC(=O)N[C@@H](C)C(=O)N[C@H](C(=O)N[C@@H](CC(C)C)C(=O)N[C@@H](CCCCN)C(=O)N[C@H](C(=O)N[C@@H](CC(C)C)C(N)=O)C(C)C)C(C)C.[Cl-] (H-[Lys(Me3)]WKLFKKIGAVLKVL-NH2)
MIC50 (Staphylococcus aureus): 3.4 µM
Selectivity Index [1]: 22.7
Selectivity Index [2]: 59.4
MIC50 (Acinetobacter baumannii): 1.3 µM
Selectivity Index [3]: 12
LC50 (Leishmania pifanoi [4]): 6.4 µM
IC50 (Leishmania pifanoi [5]): 6 µM
IC50 (Leishmania donovani [6]): 3.9 µM
LC50 (Leishmania donovani [7]): 2.8 µM
Selectivity Index [8]: 27.6
HC50 [9]: 77.2 µM

H-KWKLFKKIGAVLKVL-NH2
MIC50 (Staphylococcus aureus): 2.9 µM
Selectivity Index [1]: 13.8
Selectivity Index [2]: 36.5
MIC50 (Acinetobacter baumannii): 1.1 µM
Selectivity Index [3]: 8.9
LC50 (Leishmania pifanoi [4]): 4.5 µM
IC50 (Leishmania pifanoi [5]): 4.3 µM
IC50 (Leishmania donovani [6]): 1.8 µM
LC50 (Leishmania donovani [7]): 1.5 µM
Selectivity Index [8]: 26.8
HC50 [9]: 40.2 µM

CC[C@H](C)[C@H](NC(=O)[C@H](CCCC[N+](C)(C)C)NC(=O)[C@H](CCCC[N+](C)(C)C)NC(=O)[C@H](Cc1ccccc1)NC(=O)[C@H](CC(C)C)NC(=O)[C@H](CCCC[N+](C)(C)C)NC(=O)[C@H](Cc1c[nH]c2ccccc12)NC(=O)[C@@H](N)CCCC[N+](C)(C)C)C(=O)NCC(=O)N[C@@H](C)C(=O)N[C@H](C(=O)N[C@@H](CC(C)C)C(=O)N[C@@H](CCCC[N+](C)(C)C)C(=O)N[C@H](C(=O)N[C@@H](CC(C)C)C(N)=O)C(C)C)C(C)C (H-[Lys(Me3)]W[Lys(Me3)]LF[Lys(Me3)][Lys(Me3)]IGAVL[Lys(Me3)]VL-NH2)
MIC50 (Staphylococcus aureus): > 30 µM
MIC50 (Acinetobacter baumannii): > 30 µM
LC50 (Leishmania pifanoi [4]): > 50 µM
IC50 (Leishmania pifanoi [5]): > 50 µM
IC50 (Leishmania donovani [6]): > 50 µM
LC50 (Leishmania donovani [7]): > 50 µM
HC50 [9]: > 200 µM

CC[C@H](C)[C@H](NC(=O)[C@H](CCCCN)NC(=O)[C@H](CCCCN)NC(=O)[C@H](Cc1ccccc1)NC(=O)[C@H](CC(C)C)NC(=O)[C@H](CCCC[N+](C)(C)C)NC(=O)[C@H](Cc1c[nH]c2ccccc12)NC(=O)[C@@H](N)CCCC[N+](C)(C)C)C(=O)NCC(=O)N[C@@H](C)C(=O)N[C@H](C(=O)N[C@@H](CC(C)C)C(=O)N[C@@H](CCCCN)C(=O)N[C@H](C(=O)N[C@@H](CC(C)C)C(N)=O)C(C)C)C(C)C.[Cl-].[Cl-] (H-[Lys(Me3)]W[Lys(Me3)]LFKKIGAVLKVL-NH2)
MIC50 (Staphylococcus aureus): 8 µM
Selectivity Index [1]: 13.1
Selectivity Index [2]: 30
MIC50 (Acinetobacter baumannii): 3.5 µM
Selectivity Index [3]: 4.2
LC50 (Leishmania pifanoi [4]): 24.8 µM
IC50 (Leishmania pifanoi [5]): 16.2 µM
IC50 (Leishmania donovani [6]): 12.8 µM
LC50 (Leishmania donovani [7]): 15.5 µM
Selectivity Index [8]: 6.7
HC50 [9]: 105 µM

CC[C@H](C)[C@H](NC(=O)[C@H](CCCC[N+](C)(C)C)NC(=O)[C@H](CCCC[N+](C)(C)C)NC(=O)[C@H](Cc1ccccc1)NC(=O)[C@H](CC(C)C)NC(=O)[C@H](CCCCN)NC(=O)[C@H](Cc1c[nH]c2ccccc12)NC(=O)[C@@H](N)CCCCN)C(=O)NCC(=O)N[C@@H](C)C(=O)N[C@H](C(=O)N[C@@H](CC(C)C)C(=O)N[C@@H](CCCCN)C(=O)N[C@H](C(=O)N[C@@H](CC(C)C)C(N)=O)C(C)C)C(C)C.[Cl-].[Cl-] (H-KWKLF[Lys(Me3)][Lys(Me3)]IGAVLKVL-NH2)
MIC50 (Staphylococcus aureus): 10.7 µM
Selectivity Index [1]: 12.5
Selectivity Index [2]: 51.5
MIC50 (Acinetobacter baumannii): 2.6 µM
Selectivity Index [3]: 4.9
LC50 (Leishmania pifanoi [4]): 27 µM
IC50 (Leishmania pifanoi [5]): 9.2 µM
IC50 (Leishmania donovani [6]): 6.1 µM
LC50 (Leishmania donovani [7]): 5.3 µM
Selectivity Index [8]: 25.3
HC50 [9]: 134 µM

CC[C@H](C)[C@H](NC(=O)[C@H](CCCCN)NC(=O)[C@H](CCCC[N+](C)(C)C)NC(=O)[C@H](Cc1ccccc1)NC(=O)[C@H](CC(C)C)NC(=O)[C@H](CCCC[N+](C)(C)C)NC(=O)[C@H](Cc1c[nH]c2ccccc12)NC(=O)[C@@H](N)CCCCN)C(=O)NCC(=O)N[C@@H](C)C(=O)N[C@H](C(=O)N[C@@H](CC(C)C)C(=O)N[C@@H](CCCCN)C(=O)N[C@H](C(=O)N[C@@H](CC(C)C)C(N)=O)C(C)C)C(C)C.[Cl-].[Cl-] (H-KW[Lys(Me3)]LF[Lys(Me3)]KIGAVLKVL-NH2)
MIC50 (Staphylococcus aureus): 6.2 µM
Selectivity Index [1]: 18.9
Selectivity Index [2]: 58.6
MIC50 (Acinetobacter baumannii): 2 µM
Selectivity Index [3]: 7.1
LC50 (Leishmania pifanoi [4]): 16.5 µM
IC50 (Leishmania pifanoi [5]): 7.4 µM
IC50 (Leishmania donovani [6]): 5.1 µM
LC50 (Leishmania donovani [7]): 6.7 µM
Selectivity Index [8]: 17.4
HC50 [9]: 117 µM
